# ChEMBL document CHEMBL1152609, “Synthesis and pharmacological exploitation of clioquinol-derived copper-binding apoptosis inducers triggering reactive oxygen species generation and MAPK pathway activation” (2009)
# Calls of active or inactive are those of the source. The calls are words filed in the database; no cut-off is given here.
# Columns and labels:
# HeLa [1] = test: Growth inhibition of human HeLa cells after 48 hrs by MTT assay in presence of 10% FBS supplemented DMEM medium; type: functional
# How it was run: (§1)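 Cells seeded at 5 × 10³/well and allowed 24 h to attach, then exposed to compound (DMSO stock) or vehicle for 48 h in 10% FBS DMEM at 37 °C, 5% CO₂. MTT (2 mg/mL in PBS) added for a further 2 h; formazan dissolved in DMSO and read at 570 nm. Inhibition = (1 − At/Ac) × 100. GI₅₀ interpolated from dose-response curves; mean ± SEM of 4–6 experiments; top concentration 40 μM.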
# [2] = Growth inhibition of human BT-483 cells after 48 hrs by MTT assay in presence of 10% FBS supplemented DMEM medium; type: functional; settings: BT-483, 48 h; how it was run: as §1
# HeLa [3] = test: Activation of ERK phosphorylation in human HeLa cells at 1 uM in presence of 10 uM CuCl2 after 24 hrs by Western blot; type: cell-based
# How it was run: (§2)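 HeLa cells grown in DMEM with 10% FBS, 2 mM glutamine and penicillin/streptomycin at 37 °C, 5% CO₂. Treated cells were lysed and the extracts run on Western blot. Membranes were blocked overnight at 4 °C in TBST/5% non-fat milk. Probed with phospho- and total ERK1/2, p38 and JNK antibodies, then anti-mouse or anti-rabbit IgG (1:10,000, 1 h, RT), with ECL detection.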
# [4] = Activation of JNK phosphorylation in human HeLa cells at 1 uM in presence of 10 uM CuCl2 after 24 hrs by Western blot; type: cell-based; how it was run: as §2
# [5] = target: T1, MAP kinase p38 (Homo sapiens) (UniProt O15264+Q15759+Q16539+P53778); test: Activation of p38 phosphorylation in human HeLa cells at 1 uM in presence of 10 uM CuCl2 after 24 hrs by Western blot; type: cell-based; how it was run: as §2
# HeLa [6] = test: Activation of ERK phosphorylation in human HeLa cells at 1 uM in presence of 10 uM CuCl2 after 48 hrs by Western blot; type: cell-based; how it was run: as §2
# [7] = Activation of JNK phosphorylation in human HeLa cells at 1 uM in presence of 10 uM CuCl2 after 48 hrs by Western blot; type: cell-based; how it was run: as §2
# [8] = Growth inhibition of human SKHep cells after 48 hrs by MTT assay in presence of 10% FBS supplemented DMEM medium; type: functional; how it was run: as §1
# [9] = Growth inhibition of human CE81T cells after 48 hrs by MTT assay in presence of 10% FBS supplemented DMEM medium; type: functional; how it was run: as §1
# HeLa [10] = test: Growth inhibition of human HeLa cells after 48 hrs by MTT assay in presence of 1 uM CuCl2; type: functional; how it was run: as §1
# HeLa [11] = test: Growth inhibition of human HeLa cells after 48 hrs by MTT assay in presence of 10 uM CuCl2; type: functional; how it was run: as §1
# HeLa [12] = test: Growth inhibition of human HeLa cells after 48 hrs by MTT assay in presence of 50 uM CuCl2; type: functional; how it was run: as §1
# HeLa [13] = test: Growth inhibition of human HeLa cells after 48 hrs by MTT assay in presence of 50 uM ZnCl2; type: functional; how it was run: as §1
# HeLa [14] = test: Growth inhibition of human HeLa cells after 48 hrs by MTT assay in presence of 100 uM ZnCl2; type: functional; how it was run: as §1
# HeLa [15] = test: Induction of apoptosis in human HeLa cells assessed as accumulation at subG1 phase at 1 uM after 24 hrs using propidium iodide staining by flow cytometry; type: functional
# How it was run: (§3)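 HeLa cells exposed 24 h to test agent; controls were 0.5% DMSO and untreated cells. Optional additions were CuCl₂ 10 μM, tempol 1 mM or z-VAD. Cells were fixed in 80% ethanol and held at −20 °C. They were then stained 30 min at room temperature in the dark with PI 0.08 mg/mL, 0.1% Triton X-100 and RNase A 0.2 mg/mL in PBS. Subdiploid (sub-G1) fraction was quantified by flow cytometry as % of all events.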
# HeLa [16] = test: Induction of apoptosis in human HeLa cells assessed as accumulation at subG1 phase at 1 uM in presence of 10 uM CuCl2 after 24 hrs using propidium iodide staining by flow cytometry; type: functional; how it was run: as §3
# HeLa [17] = test: Induction of apoptosis in human HeLa cells assessed as accumulation at subG1 phase at 2 uM after 24 hrs using propidium iodide staining by flow cytometry; type: functional; how it was run: as §3
# HeLa [18] = test: Induction of apoptosis in human HeLa cells assessed as accumulation at subG1 phase at 1 uM in presence of 10 uM CuCl2 and 1 mM tempol after 24 hrs using propidium iodide staining by flow cytometry; type: functional; how it was run: as §3
# HeLa [19] = test: Induction of apoptosis in human HeLa cells assessed as accumulation at subG1 phase at 1 uM in presence of 10 uM CuCl2 and 10 uM caspase inhibitor z-VAD after 24 hrs using propidium iodide staining by flow cytometry; type: functional; how it was run: as §3
# HeLa [20] = test: Stimulation of reactive oxygen species in human HeLa cells at 1 uM in presence of 5 uM CuCl2 after 1 hr by dihydroethidium dye based fluorescence assay; type: functional, cell-based
# How it was run: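 HeLa cells grown in DMEM with 10% FBS, 2 mM glutamine, penicillin/streptomycin at 37 °C, 5% CO2. Compound given with CuCl2, with or without tempol 1 mM; 0.5% DMSO control, untreated blank. Dihydroethidium 5 µmol/L loaded 30 min, PBS wash, epifluorescence microscopy; four separate cultures, two to six coverslips each.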
# [21] = target: T1, MAP kinase p38 (Homo sapiens); test: Activation of p38 phosphorylation in human HeLa cells at 1 uM in presence of 10 uM CuCl2 after 48 hrs by Western blot; type: cell-based; how it was run: as §2
# HeLa [22] = test: Activation of ERK phosphorylation in human HeLa cells at 1 uM in presence of 10 uM CuCl2 after 24 hrs by Western blot
# [23] = Activation of JNK phosphorylation in human HeLa cells at 1 uM in presence of 10 uM CuCl2 after 24 hrs by Western blot
# [24] = target: T1, MAP kinase p38 (Homo sapiens); test: Activation of p38 phosphorylation in human HeLa cells at 1 uM in presence of 10 uM CuCl2 after 24 hrs by Western blot
# HeLa [25] = test: Activation of ERK phosphorylation in human HeLa cells at 1 uM in presence of 10 uM CuCl2 after 48 hrs by Western blot
# [26] = Activation of JNK phosphorylation in human HeLa cells at 1 uM in presence of 10 uM CuCl2 after 48 hrs by Western blot
# [27] = target: T1, MAP kinase p38 (Homo sapiens); test: Activation of p38 phosphorylation in human HeLa cells at 1 uM in presence of 10 uM CuCl2 after 48 hrs by Western blot
compound,measurement,setting,value
Cc1ccc(S(=O)(=O)N2CCN(Cc3cc([N+](=O)[O-])c4cccnc4c3O)CC2)cc1,GI50,HeLa [1],710 nM
same,GI50,[2],1900 nM
same,Activity,HeLa [3],Active
same,Activity,[4],Active
same,Activity,[5],Active
same,Activity,HeLa [6],Active
same,Activity,[7],Active
same,GI50,[8],14600 nM
same,GI50,[9],5900 nM
same,GI50,HeLa [10],650 nM
same,GI50,HeLa [11],250 nM
same,GI50,HeLa [12],60 nM
same,GI50,HeLa [13],480 nM
same,GI50,HeLa [14],260 nM
same,Activity,HeLa [15],6.77%
same,Activity,HeLa [16],17.5%
same,Activity,HeLa [17],18.57%
same,Activity,HeLa [18],1.34%
same,Activity,HeLa [19],1.58%
same,Activity,HeLa [20],Active
same,Activity,[21],Active
same,Activity,HeLa [22],Active
same,Activity,[23],Active
same,Activity,[24],Active
same,Activity,HeLa [25],Active
same,Activity,[26],Active
same,Activity,[27],Active
